# Measured values pooled from the literature.
# Protocols differ between the studies behind these lines.
# Target: Tyrosine-protein kinase CSK (CSK, Homo sapiens, UniProt P41240)
SMILES,test,conditions,remaining binding
O=C(Nc1cnc(Oc2ccc(F)cc2)nc1)N1CCc2ncccc2[C@@H]1c1ccc(F)cc1,"cell-free assay, competition with immobilised ligand",1 µM,100%
C[C@@H]1CCN(c2nccc(-c3cnn4ncccc34)n2)C1,binding,1 µM,89%
CS(=O)(=O)c1cc(C2(NC(=O)c3cncc4c3cnn4-c3ccc(F)cc3)CC2)ccn1,"cell-free assay, competition with immobilised ligand",1 µM,95%
N[C@H]1CCN(c2nccc(-c3cnn4ncccc34)n2)C1,binding,1 µM,100%
COc1cnc(Nc2cccc(S(N)(=O)=O)c2)nc1N1CCN(c2ccccc2)CC1,"binding, competition with immobilised ligand",1 µM,100%
Cc1ccc(-n2nc(C(C)(C)C)cc2NC(=O)Nc2ccc(-n3c(N)c(C(N)=O)c4nc5ccc(NCCCN)cc5nc43)cc2)cc1,"cell-free assay, competition with immobilised ligand",1 µM,0.65%
O=C(c1ccc(Nc2ncc(Cl)c(-c3cc4ccccc4s3)n2)cc1)N1CCC(N2CCCC2)CC1,"binding, competition with immobilised ligand",1 µM,87%
CN(C)c1ncc(F)c(-c2cnn3ncccc23)n1,binding,1 µM,98%
CN1CCN(c2cnc3c(C4CCN(C(=O)c5ccc(OC(F)(F)F)cc5N)CC4)ncnc3c2)CC1,"cell-free assay, competition with immobilised ligand",1 µM,100%
CC1CCCN1c1nccc(-c2cnn3ncccc23)n1 (stereo not drawn),binding,1 µM,100%
FC(F)(F)Oc1cccc(-c2cnc3ccc(-c4ccncc4)nn23)c1,"cell-free assay, competition with immobilised ligand",5 µM,86%
CN(C)c1nccc(-c2cnn3ncccc23)n1,binding,1 µM,68%
O=C(NCC1CCOCC1)c1n[nH]cc1NC(=O)c1c(F)cccc1F,"binding, competition with immobilised ligand",1 µM,98%
O=C(c1ccc(Nc2ncc(Cl)c(-c3ccc(Cl)s3)n2)cc1)N1CCC(N2CCCC2)CC1,"binding, competition with immobilised ligand",1 µM,75%
Nc1ncc2c(n1)-c1c([nH]c3ccc(C#CC4CC4)cc13)CCCC2,"binding, competition with immobilised ligand",1 µM,96%
COc1ccc2c(c1)O[C@@H](c1ccc(OC)c(OC)c1)C[C@H]2NC(=O)C1(c2ccc3c(c2)OC(F)(F)O3)CC1,"cell-free assay, competition with immobilised ligand",1 µM,87%
Cc1cnn2ncc(-c3ccnc(N(C)C)n3)c2c1,binding,1 µM,99%
O=C1CCc2cc(Nc3cc(OC4CCOCC4)c([N+](=O)[O-])cc3Cl)ccc2N1,"cell-free assay, competition with immobilised ligand",1 µM,98%
Cc1cnc(Nc2ccc(C(=O)N3CCC(N4CCCC4)CC3)cc2)nc1-c1cc2ccccc2s1,"binding, competition with immobilised ligand",1 µM,62%
CCc1ccccc1C(=O)Nc1n[nH]c2c(C)c(F)c(C3C(C#N)=C(C)N(C)C(C)=C3C#N)cc12,"cell-free assay, competition with immobilised ligand",1 µM,98%
COc1ncc2cc3ccccc3nc2c1C#N,"cell-free assay, competition with immobilised ligand",5 µM,100%
